Assay outcomes deposited in PubChem BioAssay by The Scripps Research Institute Molecular Screening Center.
Sampled rows, rich in hits. Any-hit rate of the full collection: about 0.75%.
ZTA DNA inh – counter-screen for EBNA-1 inhibitors: inhibitors of Epstein-Barr virus ZTA; AID 2234; P03206; inhibition, % at 11 µM; 320,000 compounds, 0.15% hits; ZTA-DNA binding, fluorescence polarization; in the data active means inhibition above about 33%
Target sequence (P03206 whole entry, looked up): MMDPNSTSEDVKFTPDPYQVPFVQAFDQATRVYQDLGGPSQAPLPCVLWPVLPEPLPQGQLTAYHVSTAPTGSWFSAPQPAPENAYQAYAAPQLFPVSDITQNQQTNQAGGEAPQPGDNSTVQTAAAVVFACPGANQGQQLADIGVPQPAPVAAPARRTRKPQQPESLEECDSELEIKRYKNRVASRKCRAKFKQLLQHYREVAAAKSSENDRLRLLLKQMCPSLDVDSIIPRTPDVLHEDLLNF
EBNA-1 inh – blocks EBNA-1 binding to DNA. 300,000 compounds, 0.34% hits. inhibition, % at 14.8 µM. EBNA-1 DNA binding, fluorescence polarization; in the data active means inhibition above about 28%
ASAP1 inh – ASAP1 ArfGAP inhibition; ASAP1-stimulated ARF1 GTP hydrolysis, GDP FP detection; 360,000 compounds, 0.19% hits; Q9ULH1; AID 624377; inhibition, % at 16.5 µM; in the data active means inhibition above about 25%;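 further: 0% = vehicle with enzyme and substrate and 100% = no enzyme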
Target sequence (Q9ULH1 325-724 limits assumed): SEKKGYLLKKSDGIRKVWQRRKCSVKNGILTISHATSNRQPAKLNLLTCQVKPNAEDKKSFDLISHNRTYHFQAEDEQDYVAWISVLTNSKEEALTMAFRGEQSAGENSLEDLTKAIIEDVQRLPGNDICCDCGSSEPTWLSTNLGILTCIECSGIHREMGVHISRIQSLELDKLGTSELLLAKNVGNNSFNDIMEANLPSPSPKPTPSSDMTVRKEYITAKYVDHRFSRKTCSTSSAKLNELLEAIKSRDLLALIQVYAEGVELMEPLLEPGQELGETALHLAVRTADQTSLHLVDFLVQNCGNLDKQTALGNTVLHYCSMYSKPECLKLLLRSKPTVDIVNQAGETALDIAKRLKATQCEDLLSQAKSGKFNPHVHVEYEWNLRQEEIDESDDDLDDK
ARFGAP1 inhibitor – inhibits rat ARF GTPase activating protein 1; 360,000 compounds, 0.26% hits; Q62848; Arfgap1-stimulated ARF1 GTP hydrolysis, GDP FP detection; inhibition, % at 16.5 µM;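 active means inhibition above a per-plate limit, mean inhibition of low control wells plus 3 SD, cut at about 25% in these data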;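 further: 0% = DMSO wells with enzyme and 100% = wells lacking Arfgap1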
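Material: rat Arfgap1 GAP domain (His6, aa 1-136), purified enzyme. Also added: human ARF1(Δ1-17)-GTP substrate. Compound dosing: 16.5 µM single point, 1.26% DMSO. Timing: enzyme reaction 120 min at 25 °C after 20 min preincubation. Signal: GDP detection by fluorescence polarization. Read-out basis: percent inhibition of GAP-stimulated GDP formation, scaled between DMSO and no-Arfgap1 medians.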
EBNA-1 inh conf – EBNA-1 (EBV) inhibition, confirmation. shares compounds with EBNA-1 inh. Recombinant EBNA-1 DBD, Cy5-DNA fluorescence polarization. inhibition, % at 14.8 µM. 830 compounds, 35% hits. AID 2292;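 active means mean inhibition across replicates above a set limit taken from the earlier primary screen, cut at about 28% in these data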;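 further: plate controls were EBNA-1 protein with DMSO for no effect and wells lacking EBNA-1 for full effect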
ZTA DNA inh trip – ZTA (EBV) inhibition, triplicate counter-screen | shares compounds with EBNA-1 inh | Zta-ZRE DNA binding, Cy5 fluorescence polarization | inhibition, % at 11.1 µM | 830 tested, under 10 active;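 active means mean inhibition over triplicates above a set limit taken from the primary EBNA-1 screen, cut at about 37% in these data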;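 further: purified full length Zta protein with Cy5 labeled ZRE DNA probe; 0% = Zta with DMSO and 100% = wells lacking Zta protein; inhibitors lower polarization by freeing the labeled DNA probe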
Starred values were filed as active, the others as inactive; · = no result given; + = active, no number.

SMILES	ZTA DNA inh	EBNA-1 inh	ASAP1 inh	ARFGAP1 inhibitor	EBNA-1 inh conf	ZTA DNA inh trip
Cc1nc2nc(-c3ccccc3)nn2c(C)c1C	-3	+	-14	-3	2	-3
COc1cc(/C=C2\SC(=O)N(CC(=O)Nc3ccccc3F)C2=O)cc(Cl)c1O	3	0	-7	6	·	·
O=C(COC(=O)c1ccc(CNS(=O)(=O)c2ccc(F)c(Cl)c2)cc1)NCC1CCCCC1	-11	31*	-1	9	0	-1
CCOC(=O)[C@@H]1[C@H]2COc3cc(OC)ccc3[C@H]2N2C(=O)N(c3cccc(Cl)c3)C(=O)[C@]12C	7	32*	·	·	7	-8
CCCc1nc2ccc(NC(=O)c3cccs3)cc2c(=O)n1Cc1ccccc1Cl	6	8	13	-3	·	·
COc1ccc(NC(=O)COC(=O)c2ccc(OCc3ccccc3Cl)c(OC)c2)c(OC)c1	-4	32*	3	5	-8	-9
NC(=O)c1ccc(N=Nc2c(O)c3ccccc3[nH]c2=O)cc1	-3	-1	·	·	·	·
CCOC(=O)c1[nH]c2ccccc2c1NC(=O)c1ccc2c(c1)OCO2	3	32*	6	-2	19	-10
CCC(=O)Nc1ccc(Cl)c(NC(=S)NC(=O)c2ccco2)c1	0	8	-3	0	·	·
COc1ccc(N(C(=O)c2ccco2)C(C(=O)NC2CCCC2)c2cccs2)c(OC)c1 (configuration not stated)	17	55*	2	-5	8	13
Cc1ccc(OCC(=O)NC(=S)Nc2cccc(NC(=O)c3ccccc3)c2)cc1	14	29*	6	7	17	-6
O=c1cc(-c2ccc(O)c(-c3c(O)cc(O)c4c(=O)cc(-c5ccc(O)cc5)oc34)c2)oc2cc(O)cc(O)c12	2	34*	1	21	29*	20
CC1(C)OC(=O)C(=Cc2ccc(-c3ccc(S(N)(=O)=O)cc3)o2)C(=O)O1	-13	2	-2	0	·	·
COc1cc(CC(=O)Nc2sc3c(c2C(N)=O)CCCC3)cc(OC)c1OC	4	49*	5	-5	23	17
Cc1cccc(NC(=O)/C(C#N)=C/c2cn(CC(=O)NCc3ccco3)c3ccccc23)c1C	1	35*	5	8	30*	-1
Cc1ccc2c(c1)[nH]c1c(=O)n(Cc3ccco3)cnc12	15	70*	6	-8	37*	0
CCn1ncc2c(=O)c(C(=O)c3ccccc3)c[nH]c21	·	·	2	2	·	·
CCS(=O)(=O)Nc1cccc(C2=NN(S(=O)(=O)c3ccccc3)C(c3ccco3)C2)c1 (configuration not stated)	-1	-1	-14	-9	·	·
O=C(N[C@H](C(=O)N1CCC[C@H]1C(=O)NCc1ccccc1)C1CCCCC1)c1ccccc1	·	·	-6	0	·	·
CC(=O)C1=C(C)N(Cc2ccc(F)cc2)C(=S)NC1c1cccc(F)c1 (configuration not stated)	·	·	5	-3	·	·
CC(=O)Nc1ccc(NC(=O)c2ccc(NS(=O)(=O)c3cccc4cccnc34)cc2)cc1	5	39*	0	3	18	6
COC(=O)C1=C(C)N(Cc2ccc(Br)cc2)C(=S)NC1c1ccc(OC)cc1 (configuration not stated)	·	·	5	-6	·	·
O=C(CN1C(=O)c2ccccc2C1=O)NCC(=O)OCC(=O)c1ccc(Cl)cc1	-3	-3	-4	3	·	·
COc1ccc(C([O-])=Nc2ccc[n+](-c3nc4ccccc4nc3NS(=O)(=O)c3ccccc3)c2)cc1	1	29*	-12	-14	0	-6
COc1cccc(C=NNC(=S)NC2CC3CCC2C3)c1O (configuration not stated)	·	·	9	-15	·	·
SMILES	ZTA DNA inh	EBNA-1 inh	ASAP1 inh	ARFGAP1 inhibitor	EBNA-1 inh conf	ZTA DNA inh trip
NS(=O)(=O)c1ccc(NC(=O)/C=C/c2cn(-c3ccccc3)nc2-c2cccc(Cl)c2)cc1	5	30*	-6	19	39*	9
Cc1c(COC(=O)NC(C)C)c(COC(=O)NC(C)C)c2n1CS(=O)(=O)C2	·	·	-10	7	·	·
Cn1c(/C(C#N)=C/c2ccc(-c3ccc(S(N)(=O)=O)cc3)o2)nc2ccccc21	7	40*	8	-4	38*	14
CCOC(=O)C1=CCN(S(=O)(=O)c2ccccc2Br)C1c1ccc(Cl)cc1 (configuration not stated)	·	·	16	1	·	·
CS(=O)(=O)c1ccc(OCCCN2CCC(C(O)(c3ccccc3)c3ccccc3)CC2)cc1	·	·	-12	4	·	·
Cc1cc(Oc2cccnc2)ccc1NC(=O)Cc1c[nH]c2ccccc12	·	·	-9	2	·	·
COCCNc1nc(NCCOC)c2sc(-c3ccccc3)cc2n1	·	·	13	2	·	·
COc1ccc(NC(=S)NNC(=S)Nc2cccc(C(F)(F)F)c2)cc1	-4	169*	5	9	83*	1
COC1=CC(=O)c2c(ccc3ncnc(N)c23)C1=O	·	·	23	14	·	·
COc1ccc(-c2cn(Cc3ccc(C(=O)c4ccccc4)cc3)nn2)cc1	-19	28*	3	-3	0	15
Cc1ccc(NC(=O)CC2SC(=Nc3ccc(O)cc3)NC2=O)cc1 (configuration not stated)	20	12	-6	8	·	·
COc1ccc(/C=C2\SC(=O)N(CC(=O)NNC(=O)c3ccccc3O)C2=O)cc1	-8	54*	2	-7	7	8
Cc1ccc(NC(=O)C2CC(=O)N/C(=N/N=C/c3ccco3)S2)cc1C (configuration not stated)	-12	30*	·	·	4	-10
COc1ccc2nc(NC(=O)c3cc(C)oc3C)sc2c1	13	3	-1	6	·	·
COc1cc(OC)c(/C=C2\SC(=O)N(CC(=O)Nc3ccccc3F)C2=O)c(OC)c1	-5	96*	1	9	67*	-1
CCn1c2ccccc2c2cc(NC(=O)COC(=O)c3ccccc3F)ccc21	6	37*	6	1	25	-4
O=S1(=O)N[C@H](Cc2ccccc2)COc2cc(F)ccc21	·	·	9	-2	·	·
Cn1nccc1C(=O)N1CCCC(C(=O)c2cccc3ccccc23)C1 (configuration not stated)	-5	40*	-6	-1	-3	4
COc1cccc(N2CCN(S(=O)(=O)c3cc4c(cc3Cl)NC(=O)CO4)CC2)c1	12	32*	-2	-9	21	3
Cc1ccc(-c2nn3c(-c4ccco4)nnc3c3ccccc23)cc1S(=O)(=O)NCC1CCCO1 (configuration not stated)	2	86*	-7	-11	-4	-6
CCOc1ccc2nc(SCC(=O)NNC(=O)c3ccco3)c(C)cc2c1	7	57*	-3	-8	42*	2
